This note sets out measurements from ChEMBL document CHEMBL5653631, “A Potent and Selective ULK1 Inhibitor Suppresses Autophagy and Sensitizes Cancer Cells to Nutrient Stress” (iScience, 2018).

Broadly, the inhibition is the relative decrease from the control value, in per cent.

The structures appear in SMILES notation.

Test [1] has as its target T1, cAMP-dependent protein kinase catalytic subunit PRKX (Homo sapiens) (UniProt P51817).
T1 sequence (whole entry): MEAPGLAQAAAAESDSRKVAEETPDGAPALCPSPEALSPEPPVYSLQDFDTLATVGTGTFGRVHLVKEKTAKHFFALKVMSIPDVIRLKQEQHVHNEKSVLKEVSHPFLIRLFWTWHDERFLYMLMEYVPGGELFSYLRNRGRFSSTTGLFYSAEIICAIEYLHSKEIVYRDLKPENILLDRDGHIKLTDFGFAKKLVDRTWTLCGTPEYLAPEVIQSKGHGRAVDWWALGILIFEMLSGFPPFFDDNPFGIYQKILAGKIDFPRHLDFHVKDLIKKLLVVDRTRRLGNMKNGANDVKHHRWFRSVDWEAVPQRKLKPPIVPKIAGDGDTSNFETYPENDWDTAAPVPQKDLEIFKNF
Kind of test: Inhibition of human recombinant PRKX at 40 nM related to control ULK1.

Test [2] has as its target Ribosomal protein S6 kinase alpha-5 (Homo sapiens) (UniProt O75582). The test is described as follows: Inhibition of human recombinant MSK1 at 40 nM in presence of ATP by radiometric assay relative to control.
Test [3] has as its target 5'-AMP-activated protein kinase catalytic subunit alpha-1 (Homo sapiens) (UniProt Q13131). The test is described as follows: Inhibition of human recombinant AMPKa1 at 40 nM related to control ULK1. In outline: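 Radiometric activity assays in a panel of 327 human recombinant kinases, each run in duplicate at one inhibitor concentration. Activity remaining is expressed as percent of vehicle control, and percent inhibition is calculated as 100% minus percent activity remaining.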

The target in test [4] is Epidermal growth factor receptor (Homo sapiens) (UniProt P00533). Kind of test: Inhibition of human recombinant EGFR at 500 nM in presence of ATP by radiometric assay relative to control.
Chain of Epidermal growth factor receptor (Homo sapiens) (P00533 whole entry): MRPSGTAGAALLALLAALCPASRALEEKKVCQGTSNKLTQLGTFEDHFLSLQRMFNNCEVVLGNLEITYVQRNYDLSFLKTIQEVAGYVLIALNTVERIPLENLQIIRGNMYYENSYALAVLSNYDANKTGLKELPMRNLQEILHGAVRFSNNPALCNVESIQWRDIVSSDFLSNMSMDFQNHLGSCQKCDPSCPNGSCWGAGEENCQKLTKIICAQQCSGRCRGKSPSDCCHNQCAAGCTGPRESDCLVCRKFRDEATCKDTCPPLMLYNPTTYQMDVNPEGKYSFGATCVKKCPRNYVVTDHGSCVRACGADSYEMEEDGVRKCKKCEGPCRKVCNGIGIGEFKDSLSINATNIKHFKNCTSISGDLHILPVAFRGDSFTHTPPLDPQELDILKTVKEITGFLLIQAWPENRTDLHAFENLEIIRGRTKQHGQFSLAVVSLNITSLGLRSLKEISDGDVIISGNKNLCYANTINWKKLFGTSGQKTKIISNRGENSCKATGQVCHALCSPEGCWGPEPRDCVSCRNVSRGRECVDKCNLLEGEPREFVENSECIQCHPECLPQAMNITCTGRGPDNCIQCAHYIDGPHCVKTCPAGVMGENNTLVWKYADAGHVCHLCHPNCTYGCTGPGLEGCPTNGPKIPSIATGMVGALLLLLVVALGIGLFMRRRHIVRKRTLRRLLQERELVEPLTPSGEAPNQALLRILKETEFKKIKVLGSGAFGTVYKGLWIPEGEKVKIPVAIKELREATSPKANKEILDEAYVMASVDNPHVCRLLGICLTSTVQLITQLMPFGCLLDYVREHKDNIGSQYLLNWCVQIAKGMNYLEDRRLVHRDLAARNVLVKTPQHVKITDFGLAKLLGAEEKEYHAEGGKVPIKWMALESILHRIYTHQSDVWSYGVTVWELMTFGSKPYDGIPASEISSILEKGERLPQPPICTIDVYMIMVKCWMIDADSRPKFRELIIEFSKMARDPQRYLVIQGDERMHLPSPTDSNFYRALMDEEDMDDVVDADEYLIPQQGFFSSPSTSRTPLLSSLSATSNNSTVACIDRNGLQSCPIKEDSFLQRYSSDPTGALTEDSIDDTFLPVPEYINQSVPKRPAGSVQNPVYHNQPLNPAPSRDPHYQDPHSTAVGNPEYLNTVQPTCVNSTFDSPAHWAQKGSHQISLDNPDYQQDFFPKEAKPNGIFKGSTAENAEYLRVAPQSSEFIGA
Test [5] has as its target Cyclin-dependent kinase 12 (Homo sapiens) (UniProt Q9NYV4). The test is described as follows: Inhibition of human recombinant CRK7 at 500 nM in presence of ATP by radiometric assay relative to control.
Test [6] concerns the target T2, Myosin-IIIb (Homo sapiens) (UniProt Q8WXR4).
T2 sequence (whole entry): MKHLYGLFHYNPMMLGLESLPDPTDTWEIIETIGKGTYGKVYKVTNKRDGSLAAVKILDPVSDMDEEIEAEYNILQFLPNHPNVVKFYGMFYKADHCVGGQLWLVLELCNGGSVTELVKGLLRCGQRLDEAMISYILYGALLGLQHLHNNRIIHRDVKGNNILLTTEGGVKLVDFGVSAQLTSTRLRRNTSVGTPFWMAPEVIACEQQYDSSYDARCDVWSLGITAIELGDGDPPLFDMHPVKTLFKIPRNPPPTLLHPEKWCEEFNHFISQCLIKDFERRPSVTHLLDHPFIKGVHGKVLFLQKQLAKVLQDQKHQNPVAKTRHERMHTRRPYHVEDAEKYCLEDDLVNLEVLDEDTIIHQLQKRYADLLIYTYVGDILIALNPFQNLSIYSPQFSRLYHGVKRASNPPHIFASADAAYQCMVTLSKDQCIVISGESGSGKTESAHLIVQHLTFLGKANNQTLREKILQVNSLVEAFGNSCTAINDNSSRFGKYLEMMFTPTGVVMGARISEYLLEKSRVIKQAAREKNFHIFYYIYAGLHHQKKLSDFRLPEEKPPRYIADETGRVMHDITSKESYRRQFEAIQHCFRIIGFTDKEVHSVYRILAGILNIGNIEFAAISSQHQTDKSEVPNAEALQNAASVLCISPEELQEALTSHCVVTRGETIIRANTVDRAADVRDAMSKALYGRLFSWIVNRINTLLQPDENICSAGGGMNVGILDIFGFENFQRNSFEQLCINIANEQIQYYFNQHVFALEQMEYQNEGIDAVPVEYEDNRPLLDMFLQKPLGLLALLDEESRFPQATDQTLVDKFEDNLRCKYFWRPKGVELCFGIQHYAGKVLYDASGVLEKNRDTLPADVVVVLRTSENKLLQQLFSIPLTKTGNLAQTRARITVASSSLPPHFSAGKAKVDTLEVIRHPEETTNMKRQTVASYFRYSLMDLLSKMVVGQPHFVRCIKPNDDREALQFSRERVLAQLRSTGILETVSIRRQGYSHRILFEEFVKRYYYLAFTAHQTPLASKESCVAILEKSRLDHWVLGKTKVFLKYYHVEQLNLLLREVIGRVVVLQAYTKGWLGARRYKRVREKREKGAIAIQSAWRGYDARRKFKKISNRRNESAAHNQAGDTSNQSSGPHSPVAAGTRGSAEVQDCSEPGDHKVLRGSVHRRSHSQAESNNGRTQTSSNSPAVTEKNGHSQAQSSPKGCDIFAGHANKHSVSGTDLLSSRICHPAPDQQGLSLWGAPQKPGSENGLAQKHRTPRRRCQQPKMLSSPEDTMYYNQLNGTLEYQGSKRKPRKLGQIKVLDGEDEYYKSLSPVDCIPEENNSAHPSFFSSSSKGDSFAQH
Kind of test: Inhibition of human recombinant MYO3B at 15 nM related to control ULK1.

Test [7] deals with Ephrin type-A receptor 2 (Homo sapiens) (UniProt P29317). The test is described as follows: Inhibition of human recombinant EphA2 at 15 nM in presence of ATP by radiometric assay relative to control.
In test [8] the target is Dual specificity mitogen-activated protein kinase kinase 2 (Homo sapiens) (UniProt P36507). Kind of test: Inhibition of human recombinant MAP2K2 at 15 nM related to control ULK1.
Chain of Dual specificity mitogen-activated protein kinase kinase 2 (Homo sapiens) (P36507 whole entry): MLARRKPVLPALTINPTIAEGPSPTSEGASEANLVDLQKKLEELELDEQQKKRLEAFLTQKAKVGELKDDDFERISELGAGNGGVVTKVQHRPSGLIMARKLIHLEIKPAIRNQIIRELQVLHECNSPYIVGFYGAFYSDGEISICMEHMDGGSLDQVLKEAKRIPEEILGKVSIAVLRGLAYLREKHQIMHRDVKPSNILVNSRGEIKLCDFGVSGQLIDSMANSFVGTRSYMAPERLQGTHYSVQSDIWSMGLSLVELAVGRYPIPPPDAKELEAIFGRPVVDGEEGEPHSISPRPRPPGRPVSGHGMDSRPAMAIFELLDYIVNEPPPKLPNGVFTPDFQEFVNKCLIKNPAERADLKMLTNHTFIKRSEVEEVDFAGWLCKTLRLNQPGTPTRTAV

Chain of 5'-AMP-activated protein kinase catalytic subunit alpha-1 (Homo sapiens) (Q13131 whole entry, looked up): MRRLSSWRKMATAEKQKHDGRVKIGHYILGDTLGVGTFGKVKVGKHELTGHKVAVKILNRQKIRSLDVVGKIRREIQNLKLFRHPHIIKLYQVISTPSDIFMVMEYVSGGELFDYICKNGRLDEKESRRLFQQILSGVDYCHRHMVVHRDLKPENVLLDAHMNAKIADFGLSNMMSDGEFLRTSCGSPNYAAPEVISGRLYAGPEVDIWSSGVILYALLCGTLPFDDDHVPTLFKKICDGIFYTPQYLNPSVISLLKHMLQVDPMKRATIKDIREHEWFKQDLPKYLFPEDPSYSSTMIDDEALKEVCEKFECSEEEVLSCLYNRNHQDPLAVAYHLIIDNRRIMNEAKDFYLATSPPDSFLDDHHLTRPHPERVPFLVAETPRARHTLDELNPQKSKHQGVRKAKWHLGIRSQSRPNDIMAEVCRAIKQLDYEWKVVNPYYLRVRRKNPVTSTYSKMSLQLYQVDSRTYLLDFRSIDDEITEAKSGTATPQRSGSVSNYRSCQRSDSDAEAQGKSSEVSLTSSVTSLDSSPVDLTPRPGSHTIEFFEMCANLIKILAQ
Chain of Cyclin-dependent kinase 12 (Homo sapiens) (Q9NYV4 whole entry, looked up): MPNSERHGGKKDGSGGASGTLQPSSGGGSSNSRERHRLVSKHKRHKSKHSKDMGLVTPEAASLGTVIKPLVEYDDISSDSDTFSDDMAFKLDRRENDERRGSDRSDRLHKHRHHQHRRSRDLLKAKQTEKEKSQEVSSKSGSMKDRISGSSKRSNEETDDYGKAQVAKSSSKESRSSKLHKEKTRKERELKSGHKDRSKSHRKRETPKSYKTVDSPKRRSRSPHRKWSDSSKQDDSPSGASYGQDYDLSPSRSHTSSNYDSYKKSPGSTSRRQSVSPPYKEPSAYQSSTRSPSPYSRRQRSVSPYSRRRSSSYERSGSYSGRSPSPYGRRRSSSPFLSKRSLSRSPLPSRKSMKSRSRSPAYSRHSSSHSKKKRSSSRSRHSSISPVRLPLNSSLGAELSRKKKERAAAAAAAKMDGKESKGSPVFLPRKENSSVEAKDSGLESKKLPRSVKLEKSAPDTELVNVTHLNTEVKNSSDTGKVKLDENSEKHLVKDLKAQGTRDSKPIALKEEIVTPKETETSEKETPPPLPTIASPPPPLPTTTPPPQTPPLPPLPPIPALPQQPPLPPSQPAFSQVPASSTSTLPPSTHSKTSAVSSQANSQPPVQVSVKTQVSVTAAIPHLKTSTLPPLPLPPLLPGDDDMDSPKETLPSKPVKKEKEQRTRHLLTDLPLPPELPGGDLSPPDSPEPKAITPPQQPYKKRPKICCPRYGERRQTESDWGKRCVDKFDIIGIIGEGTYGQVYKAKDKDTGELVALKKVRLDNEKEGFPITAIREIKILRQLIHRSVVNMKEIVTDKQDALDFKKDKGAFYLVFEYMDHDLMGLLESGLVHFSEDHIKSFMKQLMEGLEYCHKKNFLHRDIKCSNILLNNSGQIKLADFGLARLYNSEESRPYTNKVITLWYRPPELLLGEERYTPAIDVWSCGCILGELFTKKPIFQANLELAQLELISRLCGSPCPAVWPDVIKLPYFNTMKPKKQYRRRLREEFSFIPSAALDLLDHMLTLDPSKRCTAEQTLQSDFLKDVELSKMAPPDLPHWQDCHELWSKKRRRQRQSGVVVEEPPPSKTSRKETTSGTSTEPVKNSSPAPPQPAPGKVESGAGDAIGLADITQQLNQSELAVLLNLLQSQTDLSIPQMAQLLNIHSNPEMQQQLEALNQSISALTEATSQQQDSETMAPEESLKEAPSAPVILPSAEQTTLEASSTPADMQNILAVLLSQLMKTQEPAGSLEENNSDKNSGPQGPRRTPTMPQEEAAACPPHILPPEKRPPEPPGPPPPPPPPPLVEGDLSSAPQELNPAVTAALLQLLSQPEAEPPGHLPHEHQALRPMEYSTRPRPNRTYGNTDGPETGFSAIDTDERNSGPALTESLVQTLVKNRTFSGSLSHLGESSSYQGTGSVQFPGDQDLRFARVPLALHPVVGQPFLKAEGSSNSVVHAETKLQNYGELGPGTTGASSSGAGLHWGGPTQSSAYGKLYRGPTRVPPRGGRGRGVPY
Chain of Ribosomal protein S6 kinase alpha-5 (Homo sapiens) (O75582 whole entry, looked up): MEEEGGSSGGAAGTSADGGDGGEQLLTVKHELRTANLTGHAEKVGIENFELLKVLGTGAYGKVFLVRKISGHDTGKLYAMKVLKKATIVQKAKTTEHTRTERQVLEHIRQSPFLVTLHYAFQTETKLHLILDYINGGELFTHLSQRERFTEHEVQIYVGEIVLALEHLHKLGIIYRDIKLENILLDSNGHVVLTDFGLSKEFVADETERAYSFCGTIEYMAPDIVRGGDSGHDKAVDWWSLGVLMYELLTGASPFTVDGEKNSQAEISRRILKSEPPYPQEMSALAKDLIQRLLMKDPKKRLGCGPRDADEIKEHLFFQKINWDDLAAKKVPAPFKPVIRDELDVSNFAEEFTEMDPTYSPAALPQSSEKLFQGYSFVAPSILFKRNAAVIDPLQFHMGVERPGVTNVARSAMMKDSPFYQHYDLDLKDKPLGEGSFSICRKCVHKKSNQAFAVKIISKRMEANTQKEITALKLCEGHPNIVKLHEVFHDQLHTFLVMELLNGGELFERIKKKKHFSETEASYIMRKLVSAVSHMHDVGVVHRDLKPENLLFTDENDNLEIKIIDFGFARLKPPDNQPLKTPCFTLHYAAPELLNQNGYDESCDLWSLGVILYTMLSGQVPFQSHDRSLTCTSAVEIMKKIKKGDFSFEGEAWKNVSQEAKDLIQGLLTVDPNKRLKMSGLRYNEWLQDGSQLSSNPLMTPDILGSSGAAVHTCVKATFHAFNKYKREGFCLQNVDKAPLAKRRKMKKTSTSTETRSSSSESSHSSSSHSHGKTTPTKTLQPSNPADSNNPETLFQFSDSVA

With `O=C(N[C@@H](C1CC1)C(F)(F)F)c1cc(-c2cnn3cc(-c4ccc(F)cc4)cnc23)cs1`, the fold change (FC) in test [1] came out at 0.27; in test [3] it was 0.11. In test [2], the inhibition is 0%.
As to `CNC(=O)c1ccccc1Oc1nc(Nc2cc(OC)c(OC)c(OC)c2)ncc1Br`, the values for the inhibition in test [4] and in test [5] were 3% and 0%, respectively.
With `CC(C)[C@H](NC(=O)c1cc(-c2cnn3cc(-c4ccc(OCCN5CCCCC5)cc4)cnc23)cs1)C(F)(F)F`, the fold change (FC) amounted to 0.07 in test [6] and 0 in test [8]. Besides, the inhibition in test [7] stood at 0%.
